Results reported in ChEMBL document CHEMBL1138632, “Identification and structure-activity relationship studies of 3-methylene-2-norbornanone as potent anti-proliferative agents presumably working through p53 mediated apoptosis” (2004).

Legend:
CAKI-1 [1] = assay: Fold selectivity expressed as ratio of LC50 for Caki cells with non-mutant p53 to LC50 for C33A cells with a mutation at Cys 273; assay type: functional, Homo sapiens
Outline: (§1)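 Selectivity is the fold ratio of the Caki-1 (wild-type p53) LC50 to the mutant-p53 line LC50 (C33A or Ramos RA1). LC50s come from the 72 h anti-proliferation assay in RPMI/10% FBS, 0.001–100 range. Values are means of three experiments.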

CAKI-1 [2] = assay: Fold selectivity expressed as ratio of LC50 for Caki cells with non-mutant p53 to LC50 for Ramos RA1 cells with a mutation at Asp 254; assay type: functional, Homo sapiens; outline: as §1
CAKI-1 [3] = assay: Lethal concentration required to kill 50% Caki-1 cells of the human renal carcinoma with non-mutant wt p53; assay type: functional; settings: read-out: LC50 (the source's name)
Outline: (§2)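 Cells (Caki-1 renal carcinoma with wild-type p53 as negative control; C33A cervical and Ramos RA1 lymphocyte lines with mutant p53) plated sub-confluent at 1 × 10⁵ cells/mL in RPMI with 10% FBS. Compounds added at 0.001–100 for 72 h, with a positive control and a vehicle negative control. LC50 is the concentration killing 50% of cells.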

[4] = Lethal concentration required to kill 50% Ramos RA1 cells of the human lymphocyte with a mutation at Asp 254; assay type: functional; settings: read-out: LC50 (the source's name); outline: as §2

SMILES	Fold selectivity (CAKI-1 [1])	Fold selectivity (CAKI-1 [2])	CC50 (CAKI-1 [3])	CC50 [4]
C=C1C2=NS(=O)(=O)CC23CCC1C3(C)C (stereo not drawn)	6.36	7.57	15.9 µM	2.1 µM
C=C1C(=O)C2CCC1(C)C2(C)C (stereo not drawn)	1	1	609 µM	609 µM
C=C1Cc2cc(OC)ccc2C1=O	1.45	9.53	30.5 µM	3.2 µM
C=C1C(=O)C2(C(=O)Nc3ccc(OC)cc3)CCC1C2(C)C (stereo not drawn)	7.11	7.55	108 µM	14.3 µM
C=C1C(=O)C2(C(=O)O)CCC1C2(C)C (stereo not drawn)	1.15	1.46	515 µM	353 µM
C=C1C(=O)C2(CS(=O)(=O)NCc3ccc(OC)cc3)CCC1C2(C)C (stereo not drawn)	1.93	2.72	190 µM	69.9 µM
O=C1C2CCN(CC2)C1(CO)CO	6.4	9.42	162 µM	17.2 µM
COc1ccc(/C=C/c2nc(NCCCN(C)C)c3ccccc3n2)cc1	0.69	0.65	9.3 µM	14.3 µM
C=C1CCc2cc(OC)c(OC)cc2C1=O	0.7	3.24	15.9 µM	4.9 µM
C=C1C(=O)C2(C(=O)NCc3ccc(OC)cc3)CCC1C2(C)C (stereo not drawn)	7.31	7.55	120 µM	15.9 µM
C=C1C(=O)C2(CS(=O)(=O)NCC(C)C)CCC1C2(C)C (stereo not drawn)	1.95	2.13	334 µM	157 µM
C=C1C(=O)C2(CS(=O)(=O)Nc3ccc(OC)cc3)CCC1C2(C)C (stereo not drawn)	8.51	8.98	114 µM	12.7 µM
C=C1CC2CCC1C2 (stereo not drawn)	–	–	> 924 µM	> 924 µM
C=C1CCc2ccccc2C1=O	1.1	2.37	30.6 µM	12.9 µM
C=C1CCc2cc(OC)ccc2C1=O	0.65	9	16.2 µM	1.8 µM
C=C1C(=O)[C@@]2(C)CC[C@H]1C2(C)C	3.29	1	609 µM	609 µM
O=C1CC2CCC1C2 (stereo not drawn)	–	–	> 618 µM	> 618 µM
C=C1C(=O)C2CC1C1CCCC21 (stereo not drawn)	10.15	7.74	271 µM	35 µM
C=C1C(=O)C2(C(=O)OC)CCC1C2(C)C (stereo not drawn)	1.54	1.36	36 µM	26.4 µM
C=C1C2CCC(C2)C1O (stereo not drawn)	3.9	1	805 µM	805 µM
C=C1C(=O)C2CCC1C2 (stereo not drawn)	29.7	13.16	109 µM	8.28 µM
C=C1C(=O)C2(C(=O)NCC(C)C)CCC1C2(C)C (stereo not drawn)	8.07	7.95	171 µM	21.5 µM
CC(C)=C1CC[C@H](C)CC1=O	1.83	1.29	657 µM	509 µM
C=C1/C(=N/O)C2CCC1C2 (stereo not drawn)	–	–	> 728 µM	–
C=C1CCOC1=O [TULIPALINE A]	1.13	1.41	55.4 µM	39.3 µM
